Tests used:
[1] = target: T1, bovine folate binding protein (FBP) (Bos taurus, UniProt P02702)
Method in brief: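 Bovine milk FBP amide-coupled to a CM5 chip (9.5 ng/mm2). Ligands injected in HBS-EP at 30 µL/min (monovalent) or 50 µL/min (dendrimer conjugates). Chip regenerated with 10 mM glycine-HCl pH 2.5. Reference channel subtracted. kon and koff from Langmuir fits, with mass-transport effects checked. KD = koff/kon, averaged over ≥3 measurement sets per concentration with χ2 < 5.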

kidney FAR = details: cited from earlier work
[2] = target: T1, bovine folate binding protein (FBP); details: SPR, earlier study; cited from earlier work

T1 sequence (P02702 20-241): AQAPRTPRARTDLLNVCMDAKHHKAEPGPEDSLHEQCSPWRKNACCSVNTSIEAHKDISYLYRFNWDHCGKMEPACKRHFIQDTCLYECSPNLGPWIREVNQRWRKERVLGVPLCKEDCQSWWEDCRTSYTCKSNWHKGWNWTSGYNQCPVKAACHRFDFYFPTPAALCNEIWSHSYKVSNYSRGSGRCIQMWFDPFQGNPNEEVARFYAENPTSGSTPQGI

Row | koff [1] [s⁻¹] | kon [1] [M⁻¹ s⁻¹] | affinity lower than that of FA ([1]; from the SPR KD values) | Structure (SMILES) | Kd (kidney FAR) [µM] | Kd [2] [µM]
1 | 0.012 | 1100 | – | Nc1nc2ncc(CNc3ccc(C(=O)N[C@@H](CCC(=O)O)C(=O)O)cc3)nc2c(=O)[nH]1 [FA, folic acid] | ~0.001 | 5
2 | – | – | ≈ 2 fold | CN(Cc1cnc2nc(N)nc(N)c2n1)c1ccc(C(=O)N[C@@H](CCC(=O)O)C(=O)O)cc1 [MTX, methotrexate] | 0.02 to 0.1 | –
